Experimental data reported in ChEMBL document CHEMBL1139819, “Cyanopyridyl containing 1,4-dihydroindeno[1,2-c]pyrazoles as potent checkpoint kinase 1 inhibitors: improving oral biovailability” (Bioorg Med Chem Lett, 2007).

What was measured:
[1] = test system: HeLa; assay: Antiproliferative activity against HeLa cells assessed as […] by MTS assay; type: functional, cell-based; details: Homo sapiens
In short: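 MTS proliferation assay in HeLa cells. […] For the combination, the regression baseline was set to the inhibition given by 150 nM doxorubicin alone. The combo/single EC50 ratio indexes potentiation.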

[2] = Antiproliferative activity against H1299 cells assessed as reduction in G2/M cell population by FACS assay; type: functional, cell-based; details: Homo sapiens, NCI-H1299
In short: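 Cell cycle analysis by FACS in H1299 cells. EC50 is the inhibitor concentration that halves the G2/M population induced by 500 nM doxorubicin (combo). It was also measured without doxorubicin (single).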

[3] = biological target: T1, Serine/threonine-protein kinase Chk1 (Homo sapiens, UniProt O14757); assay: Inhibition of recombinant CHK1
T1 sequence (O14757 whole entry): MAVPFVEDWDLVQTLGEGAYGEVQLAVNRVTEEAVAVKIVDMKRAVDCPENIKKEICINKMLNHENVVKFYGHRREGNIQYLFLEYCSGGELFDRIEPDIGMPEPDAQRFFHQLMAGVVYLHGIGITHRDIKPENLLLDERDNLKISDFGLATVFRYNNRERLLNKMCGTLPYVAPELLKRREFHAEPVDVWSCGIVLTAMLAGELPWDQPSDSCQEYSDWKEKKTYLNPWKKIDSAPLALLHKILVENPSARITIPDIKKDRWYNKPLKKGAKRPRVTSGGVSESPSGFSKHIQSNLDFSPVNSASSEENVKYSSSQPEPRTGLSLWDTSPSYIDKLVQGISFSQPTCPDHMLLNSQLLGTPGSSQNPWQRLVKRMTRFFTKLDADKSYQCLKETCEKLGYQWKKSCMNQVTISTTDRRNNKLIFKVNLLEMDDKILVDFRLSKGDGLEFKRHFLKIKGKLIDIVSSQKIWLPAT
In short: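 Substrate is 5 µM human biotinylated Cdc25c peptide. Buffer is 25 mM Hepes pH 7.4, 10 mM MgCl2, Triton X-100, 0.5 mM DTT. ATP at 5 µM plus 33P-ATP, with 2% DMSO. Run 30 min at room temperature, stopped with NaCl/EDTA, then 33P incorporation captured on a Flash Plate.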

[4] = AUC in mouse at 10 mg/kg, po; type: ADME, organism-based; parameters: dose 10 mg/kg, route oral; details: plasma
In short: (§1)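 Oral dosing in mice at 10 mg/kg. Plasma exposure read as AUC and Cmax.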

[5] = Dissociation constant, pKa of the compound; type: physicochemical
[6] = AUC in mouse at 10 mg/kg, ip; type: ADME, organism-based; parameters: dose 10 mg/kg, route intraperitoneal; details: plasma
In short: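 Mice dosed intraperitoneally at 10 mg/kg. Vehicle is 2.5% EtOH, 5% Tween 80, 25% PEG400 in PBS, or for some entries 10% NMP, 20% Solutol, 70% PBS. Plasma exposure is given as AUC.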

[7] = Half life in mouse at 3.0 mg/kg, iv; type: ADME, organism-based; parameters: dose 3 mg/kg, route intravenous; details: in vivo
[8] = Cmax in mouse at 10 mg/kg, po; type: ADME, organism-based; parameters: dose 10 mg/kg, route oral; details: in vivo; in short: as §1
[9] = Volume of distribution in mouse at 3.0 mg/kg, iv; type: ADME, organism-based; parameters: dose 3 mg/kg, route intravenous; details: in vivo
[10] = Oral bioavailability in mouse at 10 mg/kg; type: ADME, organism-based; details: in vivo
[11] = test system: Mus musculus; assay: AUC in mouse at 3.0 mg/kg, iv; type: ADME, organism-based, Plasma; parameters: dose 3 mg/kg, route intravenous; details: in vivo
[12] = AUC in Nu/Nu mouse at 10 mg/kg/day, po in NMP; type: ADME, organism-based; parameters: route oral; details: plasma
In short: (§2)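 Oral dosing in Nu/Nu mice at 10, 25 or 50 mkd in one of two vehicles, NMP or Phosal.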

[13] = AUC in Nu/Nu mouse at 50 mg/kg/day, po in NMP; type: ADME, organism-based; parameters: route oral; details: plasma; in short: as §2
[14] = AUC in Nu/Nu mouse at 25 mg/kg/day, po in phosal; type: ADME, organism-based; parameters: route oral; details: plasma; in short: as §2
[15] = AUC in Nu/Nu mouse at 50 mg/kg/day, po in phosal; type: ADME, organism-based; parameters: route oral; details: plasma; in short: as §2
[16] = AUC in Nu/Nu mouse at 10 mg/kg/day, po in phosal; type: ADME, organism-based; parameters: route oral; details: plasma; in short: as §2
[17] = AUC in Nu/Nu mouse at 25 mg/kg/day, po in NMP; type: ADME, organism-based; parameters: route oral; details: plasma; in short: as §2

Compound | EC50 [1] [nM] | IC50 [3] [nM] | pKa [5] | AUC [6] [ng·h/mL] | further results
COc1cc2c(cc1OC)-c1n[nH]c(-c3ccc(-c4ccc(O)cc4)cc3)c1C2 | > 59000 |  |  |  | EC50 [2]: > 10000 nM
N#Cc1ccc(-c2n[nH]c3c2Cc2ccc(OCCCN4CCCCC4)cc2-3)cn1 | 4000 | 2.6 | 9.1 |  | 
COc1cc2c(cc1OCCO)Cc1c(-c3ccc(C#N)nc3)n[nH]c1-2 |  | 3.1 |  | 300 | 
N#Cc1ccc(-c2n[nH]c3c2Cc2ccc(OCCCC4CCNCC4)cc2-3)cn1 | 2700 | 1 | 11 |  | 
COc1cc2c(cc1OCCc1scnc1C)-c1[nH]nc(-c3ccc(C#N)nc3)c1C2 |  | 1.1 |  |  | 
N#Cc1ccc(-c2n[nH]c3c2Cc2ccc(OCCCc4cccs4)cc2-3)cn1 | > 59000 | 52 | 1.6 |  | 
Cc1ncsc1CCOc1ccc2c(c1)-c1[nH]nc(-c3ccc(C#N)nc3)c1C2 | 7600 | 6.4 | 3.3 |  | 
CC(=O)N1CCN(CCCCOc2ccc3c(c2)-c2[nH]nc(-c4ccc(C#N)nc4)c2C3)CC1 | 33000 | 1.5 | 6.9 | 2200 | 
N#Cc1ccc(-c2n[nH]c3c2Cc2ccc(OCCCn4ccnc4)cc2-3)cn1 | > 59000 | 1.1 | 7.2 |  | 
COc1cc2c(cc1OC)-c1[nH]nc(-c3ccc(C#N)nc3)c1C2 | > 59000 |  |  |  | EC50 [2]: > 10000 nM
CN1CCN(CCCOc2ccc3c(c2)-c2[nH]nc(-c4ccc(C#N)nc4)c2C3)CC1 | 6200 | 1.5 | 9.1 |  | 
COc1cc2c(cc1OCc1ccccn1)Cc1c(-c3ccc(C#N)nc3)n[nH]c1-2 |  | 3.7 |  | 470 | 
COc1cc2c(cc1OCCc1scnc1C)Cc1c(-c3ccc(C#N)nc3)n[nH]c1-2 |  | 2.5 |  |  | 
COc1cc2c(cc1OCCO)-c1[nH]nc(-c3ccc(C#N)nc3)c1C2 |  | 2.6 |  |  | 
C[C@@H]1CN(CCCOc2ccc3c(c2)-c2[nH]nc(-c4ccc(C#N)nc4)c2C3)C[C@H](C)O1 | > 52000 | 1 | 6.1 | 3000 | 

The next lines start with results.

EC50 [1] [nM] | IC50 [3] [nM] | pKa [5] | AUC [6] [ng·h/mL] | Compound | further results
 | 3.8 |  |  | COc1cc2c(cc1OCCN1CCOCC1)Cc1c(-c3ccc(C#N)nc3)n[nH]c1-2 | 
5400 | 0.92 | 9.1 |  | N#Cc1ccc(-c2n[nH]c3c2Cc2ccc(OCCCN4CCCOCC4)cc2-3)cn1 | AUC [4]: 31 ng·h/mL
 | 3 |  | 930 | COc1cc2c(cc1OCCN1CCOCC1)-c1[nH]nc(-c3ccc(C#N)nc3)c1C2 | 
> 59000 | 3.2 |  | 2600 | N#Cc1ccc(-c2n[nH]c3c2Cc2ccc(OCCCN4CCOCC4)cc2-3)cn1 | half-life [7]: 1.4 h; AUC [4]: 3000 ng·h/mL; Cmax [8]: 660 nM; Vd [9]: 7.6 L/kg; bioavailability [10]: 44%; AUC [11]: 2000 ng·h/mL
8100 | 1.4 |  |  | N#Cc1ccc(-c2n[nH]c3c2Cc2ccc(OCCCCCN4CCOCC4)cc2-3)cn1 | 
> 59000 | 7 |  |  | N#Cc1ccc(-c2n[nH]c3c2Cc2ccc(NCCN4CCOCC4)cc2-3)cn1 | 
33000 | 16 |  |  | N#Cc1ccc(-c2n[nH]c3c2Cc2ccc(NC(=O)CCN4CCOCC4)cc2-3)cn1 | 
> 59000 |  | 5.7 | 5700 | N#Cc1ccc(-c2n[nH]c3c2Cc2ccc(OCCN4CCOCC4)cc2-3)cn1 | 
9700 | 1.2 |  |  | N#Cc1ccc(-c2n[nH]c3c2Cc2ccc(CCCCN4CCOCC4)cc2-3)cn1 | 
> 59000 | 6.4 |  |  | N#Cc1ccc(-c2n[nH]c3c2Cc2cc(OCCCN4CCOCC4)ccc2-3)cn1 | 
21000 | 0.75 |  | 10400 | N#Cc1ccc(-c2n[nH]c3c2Cc2ccc(OCCCCN4CCOCC4)cc2-3)cn1 | AUC [12]: 6000 ng·h/mL; half-life [7]: 1.4 h; AUC [4]: > 3300 ng·h/mL; AUC [13]: 25000 ng·h/mL; AUC [14]: 15000 ng·h/mL; Cmax [8]: 770 nM; AUC [15]: 32000 ng·h/mL; Vd [9]: 6.9 L/kg; bioavailability [10]: > 50%; AUC [11]: 2100 ng·h/mL; AUC [16]: 5000 ng·h/mL; AUC [17]: 12000 ng·h/mL
> 59000 | 6.5 |  |  | N#Cc1ccc(-c2n[nH]c3c2Cc2cc(OCCN4CCOCC4)ccc2-3)cn1 | 
29000 | 1.8 | 6.1 | 1700 | N#Cc1ccc(-c2n[nH]c3c2Cc2ccc(OCCOCCN4CCOCC4)cc2-3)cn1 | 
